Measurements from different studies.
Effect on: cell growth or viability

C[C@H]1[C@H](C)CC[C@]2(C(=O)O)CC[C@]3(C)C(=CC[C@@H]4[C@@]5(C)CC[C@H](O)C(C)(C)[C@@H]5CC[C@]43C)[C@H]12  IC50 (WS1; 48 h): 14 µM
CC(=O)O[C@@H]1c2c(ccc3ccc(=O)oc23)OC(C)(C)[C@@H]1OC(=O)C1(C)OC1C (stereo partly drawn)  IC50 (HEp-2; WST-1): 36.4 µM
C=C(C)[C@H](CC=C(C)C)Cc1c(O)cc(O)c2c1O[C@H](c1ccc(O)cc1O)CC2=O  IC50 (MCF7; MTT; 48 h): 19.2 µM
OC[C@@H]1[C@@H](O)[C@H](O)[C@@H](O)CN1CC/C=C/CCOc1cc(F)ccc1F  CC50 (MDBK; MTT): > 500 µM
CC(=O)OC1c2c(ccc3ccc(=O)oc23)OC(C)(C)C1OC(=O)C(C)(O)C(C)O (stereo not drawn)  IC50 (MCF7; WST-1): 6.1 µM
COc1cccc2c1C(=O)c1c(O)c3c(c(O)c1C2=O)C[C@@](O)(C(=O)CO)C[C@@H]3O[C@H]1C[C@H](N)[C@H](O)[C@H](C)O1  viability (MCF7; MTT; 25 µM; 48 h): 16%
O=[N+]([O-])c1ccc(-c2nc3cccc(O)c3[nH]2)o1  CC50 (HEp-2; resazurin; 72 h): 31.6 µM
C/C=C(/C)C(=O)O[C@@H]1[C@H](OC(C)=O)c2c(ccc3ccc(=O)oc23)OC1(C)C  IC50 (HEp-2; WST-1): 53.5 µM
C/C(=C\C(=O)OCCCCCCCCC(=O)O)C[C@@H]1OC[C@H](C[C@@H]2O[C@H]2[C@@H](C)[C@H](C)O)[C@@H](O)[C@H]1O  CC50 (TZM-bl): > 100 µM
CSc1ccc(OCc2ncc([N+](=O)[O-])n2C)cc1  CC50 (THP-1; MTT; 72 h): > 62.5 µM
Cc1nc(C(CN)NC(=O)C(=O)Nc2ccc3c(c2)OCO3)sc1CO (stereo not drawn)  CC50 (TZM-bl; MTS; 72 h): ≥ 750 µM
O=c1oc2c(O)c(O)cc3c(=O)oc4c(O)c(O)cc1c4c23  CC50 (TZM-bl; MTT; 48 h): 469 µg/mL
C=C(C)C(CC=C(C)C)Cc1c(O)cc(OC)c2c1O[C@H](c1ccc(O)cc1O)CC2=O (single isomer, unassigned; (-))  IC50 (MCF7; MTT): 23.2 µM
O=[N+]([O-])c1ccc(-c2nc3cc(F)ccc3[nH]2)o1  CC50 (HEp-2; resazurin; 72 h): 3.1 µM
Cc1cn([C@H]2C[C@H](N=[N+]=[N-])[C@@H](CO)O2)c(=O)[nH]c1=O  CC50 (TZM-bl; MTT; 48 h): > 200 µg/mL
